Assay: Inhibition of Rickettsia prowazekii N-terminal His6-tagged methionine aminopeptidase 1 expressed in Escherichia coli DLB3 Rosetta cells at 10 uM using Met-AMC as substrate preincubated for 1 hr followed by 30 mins incubation after substrate addition measured after 90 mins in presence of MnCl2 by fluorescence assay relative to control
Summary of the method: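 Recombinant R. prowazekii MetAP with Mn(II) as the metal cofactor. Met-AMC substrate; release of free AMC is followed by fluorescence (excitation 360 nm, emission 460 nm). Activity is the slope of fluorescence versus time, compared with an uninhibited control.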

## c1ccc(-c2nn[nH]n2)nc1
  inhibition: 44 to 56%

## Nc1nnc(SCc2ccc(F)cc2)[nH]1
  inhibition: 1 to 18%

## O=C(O)c1nn(-c2ccccc2)c(=O)c2ccccc12
  inhibition: 21 to 44%

## O=C(CSc1nnc(-c2ccco2)[nH]1)N1CCOCC1
  inhibition: 24 to 40%

## Cc1nc(C(=O)O)c(-c2ccccc2F)s1
  inhibition: 26 to 31%

## COc1ccccc1NC(=O)CSc1nnc(C)[nH]1
  inhibition: 1 to 15%

## CCc1nnc(SCC(=O)c2ccc(F)cc2)[nH]1
  inhibition: 2 to 13%

## Cc1ccc(Sc2ccc(C(=O)O)o2)cc1
  inhibition: 27 to 62%

## CCOC(=O)C(C)Sc1nnc(N)[nH]1 (configuration not stated)
  inhibition: 36 to 55%

## Cc1c(C(=O)O)sc2nc3n(c(=O)c12)CCC3
  inhibition: 34 to 50%

## Cc1cc(OC(C)C(=O)NN)cc(C)c1Cl (configuration not stated)
  inhibition: 31 to 69%

## Nc1n[nH]c(SCC(=O)c2cc3ccccc3o2)n1
  inhibition: 21 to 28%

## O=C(O)c1ccc(S(=O)(=O)c2ccccc2)s1
  inhibition: 29 to 65%

## CC(C)(C)C1CCc2n[nH]c(C(=O)O)c2C1 (configuration not stated)
  inhibition: 1 to 41%

## NC(=O)CSc1n[nH]c(-c2ccco2)n1
  inhibition: 1 to 50%

## NCc1nnc(-c2ccccc2)o1
  inhibition: 12 to 13%

## Cc1cccc(CSc2nnc(N)[nH]2)c1
  inhibition: 27 to 46%

## CCCN1CC(=O)C(c2nc3ccccc3[nH]2)=C1N
  inhibition: 1 to 31%

## CCc1nnc(SCC(=O)c2ccc(OC)cc2)[nH]1
  inhibition: 1 to 22%

## COc1ccc(C(=O)CSc2n[nH]c(N)n2)cc1
  inhibition: 32 to 58%

## O=C(CSc1nnc(-c2ccco2)[nH]1)c1ccccc1
  inhibition: 17 to 22%

## O=C(O)c1ccc(-c2ccccc2Cl)s1
  inhibition: 1 to 48%

## CC(C)c1ccc(C(=O)CSc2nc[nH]n2)cc1
  inhibition: 1 to 32%

## Cc1nnc(C(N)c2ccccc2)o1 (configuration not stated)
  inhibition: 5 to 8%

## COc1ccc(N2C(=O)CCC2=O)cc1S(=O)(=O)Nc1cccc2cccnc12
  inhibition: 14 to 36%

## O=C(O)c1cnc2ccccc2c1O
  inhibition: 13 to 55%

## Cc1ccc(OCc2ccc(C(=O)O)o2)cc1
  inhibition: 1 to 22%

## Nc1n[nH]c(SCc2ccc(Br)cc2)n1
  inhibition: 28 to 36%

## CC(N)c1ncc(-c2ccc(F)cc2)o1 (configuration not stated)
  inhibition: 46 to 50%

## c1ccc(-c2nc3ccccc3o2)nc1
  inhibition: 1 to 46%

## c1ccc(-c2cc[nH]n2)nc1
  inhibition: 2 to 52%

## Cc1ccc(-n2nnc(C(=O)O)c2C2CC2)cc1
  inhibition: 1 to 44%

## COC(=O)CSc1nnc(-c2ccco2)[nH]1
  inhibition: 13 to 27%

## Cc1nc2sc(C(=O)O)c(C)c2c(=O)[nH]1
  inhibition: 11 to 18%

## CC(=O)c1c(Nc2ccc(F)cc2)oc(C)cc1=O
  inhibition: 23 to 58%

## COc1ccccc1C1CC(c2cc(F)ccc2O)=NN1 (configuration not stated)
  inhibition: 1 to 57%

## Nc1nnc(SCC(=O)OC2CCCC2)[nH]1
  inhibition: 53 to 59%

## O=C(O)c1ccc(S(=O)(=O)c2ccc(Cl)cc2)o1
  inhibition: 41 to 68%

## CSc1cc(C(=O)O)nc(-c2ccccn2)c1
  inhibition: 36 to 68%

## CCc1nnc(SCC(=O)c2ccc(C)cc2C)[nH]1
  inhibition: 14 to 45%

## Nc1ccccc1-c1nnc2n1CCCCC2
  inhibition: 5 to 46%

## Cc1c(C(=O)O)sc2ncn(C3CCCC3)c(=O)c12
  inhibition: 20 to 26%

## Cc1n[nH]c(O)c1C1=NCCCCC1
  inhibition: 4 to 65%

## COc1ccc(C(=O)CSc2nnc[nH]2)cc1C
  inhibition: 1 to 48%

## O=C(O)c1cc(-c2ccccn2)nc2ccc(F)cc12
  inhibition: 29 to 61%

## Cc1cc(C)n(-c2ccc(Cl)c(C(=O)O)n2)n1
  inhibition: 15 to 77%

## O=C(O)c1ccc(COc2ccc(F)cc2)o1
  inhibition: 10 to 16%

## Cc1cc(C(=O)O)n[nH]1
  inhibition: 34 to 42%

## O=C(O)CC(Sc1nnc[nH]1)c1ccc(Cl)cc1 (configuration not stated)
  inhibition: 54 to 55%

## CCn1cnc2sc(C(=O)O)c(C)c2c1=O
  inhibition: 7 to 47%

## C=C(C)Cn1cnc2sc(C(=O)O)c(C)c2c1=O
  inhibition: 8 to 33%

## Cc1n[nH]c(SCC(=O)NCCc2ccccc2)n1
  inhibition: 1 to 18%

## Nc1nnc(SCCOc2ccc(Cl)cc2)[nH]1
  inhibition: 31 to 32%

## Cc1c(Cl)cccc1NC(=O)CSc1nnc[nH]1
  inhibition: 22 to 62%

## Cc1c(C(=O)O)sc2nc[nH]c(=O)c12
  inhibition: 44 to 51%

## COc1ccc(C=O)cc1OCc1ccc(C(=O)O)o1
  inhibition: 36 to 65%

## Oc1ccc2nc(-c3ccccn3)oc2c1
  inhibition: 1 to 43%

Source: ChEMBL document CHEMBL4118110, “The identification of inhibitory compounds of Rickettsia prowazekii methionine aminopeptidase for antibacterial applications” (Bioorg Med Chem Lett, 2018)
